Consider eleven compounds from ChEMBL document CHEMBL1134468 (J Med Chem, 2001).

Where a SMILES comes first, the peptide text is derived from it. The star is where a group is joined. Argψ(CH2NH)TyrNH2 = N=C(N)NCCC[C@@H](CN[C@@H](Cc1ccc(O)cc1)C(N)=O)N*

Experiment [1] concerns the target T1, Neuropeptide Y receptor type 5 (Homo sapiens, UniProt Q15761).
T1 sequence (Q15761 whole entry): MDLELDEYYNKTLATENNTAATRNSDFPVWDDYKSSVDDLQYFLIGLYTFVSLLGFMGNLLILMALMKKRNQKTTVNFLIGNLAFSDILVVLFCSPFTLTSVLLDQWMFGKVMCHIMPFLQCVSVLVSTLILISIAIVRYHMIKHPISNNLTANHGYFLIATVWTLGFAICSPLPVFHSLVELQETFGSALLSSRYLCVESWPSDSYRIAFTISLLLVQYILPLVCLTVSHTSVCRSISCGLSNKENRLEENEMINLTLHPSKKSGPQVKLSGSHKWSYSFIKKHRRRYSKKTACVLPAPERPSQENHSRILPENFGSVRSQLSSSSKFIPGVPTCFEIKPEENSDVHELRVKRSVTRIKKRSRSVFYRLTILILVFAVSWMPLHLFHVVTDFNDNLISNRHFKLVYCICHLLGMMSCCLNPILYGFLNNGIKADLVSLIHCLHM
As to the kind of experiment: Agonist potency for the inhibition of Forskolin stimulated cAMP synthesis in cells expressing cloned Y5 receptors; no effect means no agonist activity at <20 000 nM. In kind it is functional.

Experiment [2] has as its target T2, Neuropeptide Y receptor type 4 (Homo sapiens, UniProt P50391). As to the kind of experiment: (§1) Affinity for cloned Y4 receptor using [125I]PP as radioligand. The method in brief:
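Displacement binding with 125I-PP as tracer in cells expressing the Y4 receptor; PP served as the reference control.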

Experiment [3] concerns the target T2, Neuropeptide Y receptor type 4. As to the kind of experiment: Agonist potency for the inhibition of Forskolin stimulated cAMP synthesis in cells expressing cloned Y4 receptors; no effect means no agonist activity at <20 000 nM. In kind it is functional. The procedure, abridged: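 Inhibition of forskolin-driven cAMP synthesis in cells expressing the Y4 receptor, with PP run as the reference control.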

Experiment [4] has as its target T1, Neuropeptide Y receptor type 5. Briefly: Affinity for cloned Y5 receptor using [125I]PYY as radioligand.
The target of experiment [5] is T3, Neuropeptide Y receptor type 2 (Homo sapiens, UniProt P49146).
T3 sequence (P49146 whole entry): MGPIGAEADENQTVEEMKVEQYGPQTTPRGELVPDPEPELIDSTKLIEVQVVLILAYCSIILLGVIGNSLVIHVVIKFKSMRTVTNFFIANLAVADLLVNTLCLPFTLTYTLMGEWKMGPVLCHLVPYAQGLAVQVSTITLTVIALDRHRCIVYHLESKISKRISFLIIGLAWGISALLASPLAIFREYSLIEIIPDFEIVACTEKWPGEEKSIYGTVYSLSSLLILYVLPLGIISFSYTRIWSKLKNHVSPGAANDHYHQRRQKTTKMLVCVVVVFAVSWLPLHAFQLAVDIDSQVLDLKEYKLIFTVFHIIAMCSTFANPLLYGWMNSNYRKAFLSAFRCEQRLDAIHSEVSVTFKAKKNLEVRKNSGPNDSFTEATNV
As to the kind of experiment: Affinity for cloned Y2 receptor using [125I]PYY as radioligand.

Experiment [6] has as its target T3, Neuropeptide Y receptor type 2. Briefly: Agonist potency for the inhibition of Forskolin stimulated cAMP synthesis in cells expressing cloned Y2 receptors; no effect means no agonist activity at <20 000 nM. In kind it is functional.
Experiment [7] has as its target T4, Neuropeptide Y receptor type 1 (Homo sapiens, UniProt P25929).
T4 sequence (P25929 whole entry): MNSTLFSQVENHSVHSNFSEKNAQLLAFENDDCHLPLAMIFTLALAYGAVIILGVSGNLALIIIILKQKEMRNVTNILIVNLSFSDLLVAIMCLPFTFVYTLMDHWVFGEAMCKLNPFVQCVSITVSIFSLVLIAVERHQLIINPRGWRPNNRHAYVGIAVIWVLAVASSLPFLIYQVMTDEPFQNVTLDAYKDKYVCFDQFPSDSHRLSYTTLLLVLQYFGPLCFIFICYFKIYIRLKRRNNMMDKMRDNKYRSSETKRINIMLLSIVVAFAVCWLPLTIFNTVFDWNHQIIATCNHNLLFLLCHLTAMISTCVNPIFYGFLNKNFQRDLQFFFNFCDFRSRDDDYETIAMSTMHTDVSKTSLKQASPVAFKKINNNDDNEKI
As to the kind of experiment: Affinity for cloned Y1 receptor using [125I]PYY as radioligand.

Experiment [8] concerns the target T5, Neuropeptide Y receptor type 1 (Homo sapiens) (UniProt P25929).
T5 sequence (whole entry): T4 sequence (P25929 whole entry)
Briefly: Antagonist potency for the inhibition of Forskolin stimulated cAMP synthesis in cells expressing cloned Y1 receptors. In kind it is functional.

For experiment [9], the target named is T2, Neuropeptide Y receptor type 4. The experiment is described as §1. This is another data set of the same source.
Experiment [10] concerns the target T5, Neuropeptide Y receptor type 1 (Homo sapiens). As to the kind of experiment: Selectivity ratio of Y1/Y2/Y4/Y5; 1/2/1/200.

T2 sequence (P50391 whole entry): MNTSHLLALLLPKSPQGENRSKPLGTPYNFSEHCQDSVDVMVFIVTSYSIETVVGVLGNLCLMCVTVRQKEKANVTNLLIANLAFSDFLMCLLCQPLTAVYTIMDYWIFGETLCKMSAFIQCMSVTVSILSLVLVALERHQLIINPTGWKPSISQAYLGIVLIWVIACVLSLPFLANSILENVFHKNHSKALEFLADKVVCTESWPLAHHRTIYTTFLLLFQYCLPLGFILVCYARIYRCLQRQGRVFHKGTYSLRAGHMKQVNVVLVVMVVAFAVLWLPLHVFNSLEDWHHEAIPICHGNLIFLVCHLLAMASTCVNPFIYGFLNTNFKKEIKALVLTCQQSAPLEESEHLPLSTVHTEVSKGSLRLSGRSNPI

For orientation: Ki means a dissociation constant, usually derived from enzyme kinetics or from competition with a known ligand. `CC[C@H](C)[C@H](N)C(=O)N[C@H]1CCC(=O)NC[C@@H](C(=O)N[C@@H](Cc2ccc(O)cc2)C(=O)N[C@@H](CCCN=C(N)N)C(=O)N[C@@H](CC(C)C)C(=O)N[C@@H](CCCN=C(N)N)C(=O)N[C@@H](Cc2ccc(O)cc2)C(=O)OC)NC(=O)[C@@H]2CCCN2C(=O)[C@@H](NC(=O)[C@@H](N)[C@@H](C)CC)CCC(=O)NC[C@@H](C(=O)N[C@@H](Cc2ccc(O)cc2)C(=O)N[C@@H](CCCN=C(N)N)C(=O)N[C@@H](CC(C)C)C(=O)N[C@@H](CCCN=C(N)N)C(=O)N[C@@H](Cc2ccc(O)cc2)C(=O)OC)NC(=O)[C@@H]2CCCN2C1=O`: the EC50 result in experiment [1], in experiment [3] and in [6] was “Not Active” each time. The Ki was determined as 33.4 nM in experiment [2], 662 nM in experiment [4], 1040 nM in experiment [5] and 0.27 nM in experiment [7].
One may read the Kb as the affinity of an antagonist, worked out from how it opposes an agonist. Low readings indicate higher antagonist affinity, high ones lower antagonist affinity. Compound `CC[C@H](C)[C@H](N)C(=O)N[C@@H](CC(N)=O)C(=O)N1CCC[C@H]1C(=O)N[C@@H](CSSC[C@@H](NC(=O)[C@@H]1CCCN1C(=O)[C@H](CC(N)=O)NC(=O)[C@@H](N)[C@@H](C)CC)C(=O)N[C@@H](Cc1ccc(O)cc1)C(=O)N[C@@H](CCCN=C(N)N)C(=O)N[C@@H](CC(C)C)C(=O)N[C@@H](CCCN=C(N)N)CN[C@@H](Cc1ccc(O)cc1)C(N)=O)C(=O)N[C@@H](Cc1ccc(O)cc1)C(=O)N[C@@H](CCCN=C(N)N)C(=O)N[C@@H](CC(C)C)C(=O)N[C@@H](CCCN=C(N)N)CN[C@@H](Cc1ccc(O)cc1)C(N)=O` gave a Kb in experiment [8] of 0.79 nM.
With `CC[C@H](C)[C@H](N)C(=O)N[C@@H](CC(N)=O)C(=O)N1CCC[C@H]1C(=O)N[C@@H](CSSC[C@H](NC(=O)[C@@H]1CCCN1C(=O)[C@H](CC(N)=O)NC(=O)[C@@H](N)[C@@H](C)CC)C(=O)N[C@@H](Cc1ccc(O)cc1)C(=O)N[C@@H](CCCN=C(N)N)C(=O)N[C@@H](CC(C)C)C(=O)N[C@@H](CCCN=C(N)N)C(=O)N[C@@H](Cc1ccc(O)cc1)C(=O)OC)C(=O)N[C@@H](Cc1ccc(O)cc1)C(=O)N[C@@H](CCCN=C(N)N)C(=O)N[C@@H](CC(C)C)C(=O)N[C@@H](CCCN=C(N)N)C(=O)N[C@@H](Cc1ccc(O)cc1)C(=O)OC`, the EC50 entry in experiment [1], in [3] and in experiment [6] was “Not Active” each time. The Ki is 99 nM in experiment [2], 464 nM in [4], 1120 nM in experiment [5] and 4.8 nM in experiment [7].
For `CC[C@H](C)[C@H](N)C(=O)N[C@H]1CCC(=O)NC[C@@H](C(=O)N[C@@H](Cc2ccc(O)cc2)C(=O)N[C@@H](CCCN=C(N)N)C(=O)N[C@@H](CC(C)C)C(=O)N[C@@H](CCCN=C(N)N)CN[C@@H](Cc2ccc(O)cc2)C(N)=O)NC(=O)[C@@H]2CCCN2C(=O)[C@H](NC(=O)[C@@H](N)[C@@H](C)CC)CCC(=O)NC[C@H](C(=O)N[C@@H](Cc2ccc(O)cc2)C(=O)N[C@@H](CCCN=C(N)N)C(=O)N[C@@H](CC(C)C)C(=O)N[C@@H](CCCN=C(N)N)CN[C@@H](Cc2ccc(O)cc2)C(N)=O)NC(=O)[C@@H]2CCCN2C1=O`, in [8], the Kb was found to be 0.58 nM.
Consider H-INPIYRLRY-NH2, for which the inhibitory constant (Ki) in [9] is 5.8 nM; in [4], more than 1000 nM; in [5], 11.3 nM; in experiment [7], 5 nM. Also, the Selectivity entry in experiment [10] was “Y1/Y4/Y2/Y5”.
Regarding `CC[C@H](C)[C@H](N)C(=O)N[C@@H](CC(N)=O)C(=O)N1CCC[C@H]1C(=O)N[C@H](C(=O)N[C@@H](Cc1ccc(O)cc1)C(=O)N[C@@H](CCCNC(=N)N)C(=O)N[C@@H](CC(C)C)C(=O)N[C@@H](CCCNC(=N)N)CN[C@@H](Cc1ccc(O)cc1)C(N)=O)[C@@H](C)CC` (H-INPIYRL-{Argψ(CH2NH)TyrNH2}), the inhibition constant (Ki) in experiment [9] stood at 3740 nM; in experiment [4], 5080 nM; in [5], 1650 nM; in experiment [7], 34.8 nM.
For `CC[C@H](C)[C@H](N)C(=O)N[C@H]1CCC(=O)NC[C@@H](C(=O)N[C@@H](Cc2ccc(O)cc2)C(=O)N[C@@H](CCCNC(=N)N)C(=O)N[C@@H](CC(C)C)C(=O)N[C@@H](CCCNC(=N)N)CN[C@@H](Cc2ccc(O)cc2)C(N)=O)NC(=O)[C@@H]2CCCN2C(=O)[C@@H](NC(=O)[C@@H](N)[C@@H](C)CC)CCC(=O)NC[C@@H](C(=O)N[C@@H](Cc2ccc(O)cc2)C(=O)N[C@@H](CCCNC(=N)N)C(=O)N[C@@H](CC(C)C)C(=O)N[C@@H](CCCNC(=N)N)CN[C@@H](Cc2ccc(O)cc2)C(N)=O)NC(=O)[C@@H]2CCCN2C1=O`, the inhibition constant (Ki) in experiment [2] is 65.5 nM; in experiment [4], 7890 nM; in [5] it was 624 nM; in [7], 0.46 nM.
For `CC[C@H](C)[C@H](N)C(=O)N[C@@H](CC(N)=O)C(=O)N1CCC[C@H]1C(=O)N[C@@H](CSSC[C@H](NC(=O)[C@@H]1CCCN1C(=O)[C@H](CC(N)=O)NC(=O)[C@@H](N)[C@@H](C)CC)C(=O)N[C@@H](Cc1ccc(O)cc1)C(=O)N[C@@H](CCCNC(=N)N)C(=O)N[C@@H](CC(C)C)C(=O)N[C@@H](CCCNC(=N)N)CN[C@@H](Cc1ccc(O)cc1)C(N)=O)C(=O)N[C@@H](Cc1ccc(O)cc1)C(=O)N[C@@H](CCCNC(=N)N)C(=O)N[C@@H](CC(C)C)C(=O)N[C@@H](CCCNC(=N)N)CN[C@@H](Cc1ccc(O)cc1)C(N)=O`, in that order: 65 nM, 2340 nM, 822 nM and 2.3 nM.
As for `CC[C@H](C)[C@H](N)C(=O)N[C@@H](CC(N)=O)C(=O)N1CCC[C@H]1C(=O)N[C@@H](CSSC[C@H](NC(=O)[C@@H]1CCCN1C(=O)[C@H](CC(N)=O)NC(=O)[C@@H](N)[C@@H](C)CC)C(=O)N[C@@H](Cc1ccc(O)cc1)C(=O)N[C@@H](CCCN=C(N)N)C(=O)N[C@@H](CC(C)C)C(=O)N[C@@H](CCCN=C(N)N)CN[C@@H](Cc1ccc(O)cc1)C(N)=O)C(=O)N[C@@H](Cc1ccc(O)cc1)C(=O)N[C@@H](CCCN=C(N)N)C(=O)N[C@@H](CC(C)C)C(=O)N[C@@H](CCCN=C(N)N)CN[C@@H](Cc1ccc(O)cc1)C(N)=O`, the EC50 result in [1], in [3] and in experiment [6] was “Not Active” each time.
`CC[C@H](C)[C@H](N)C(=O)N[C@@H](CC(N)=O)C(=O)N1CCC[C@H]1C(=O)N[C@@H](CSSC[C@@H](NC(=O)[C@@H]1CCCN1C(=O)[C@H](CC(N)=O)NC(=O)[C@@H](N)[C@@H](C)CC)C(=O)N[C@@H](Cc1ccc(O)cc1)C(=O)N[C@@H](CCCN=C(N)N)C(=O)N[C@@H](CC(C)C)C(=O)N[C@@H](CCCN=C(N)N)C(=O)N[C@@H](Cc1ccc(O)cc1)C(=O)OC)C(=O)N[C@@H](Cc1ccc(O)cc1)C(=O)N[C@@H](CCCN=C(N)N)C(=O)N[C@@H](CC(C)C)C(=O)N[C@@H](CCCN=C(N)N)C(=O)N[C@@H](Cc1ccc(O)cc1)C(=O)OC` gave a Kb in experiment [8] of 2.3 nM.
`CC[C@H](C)[C@H](N)C(=O)N[C@@H](CC(N)=O)C(=O)N1CCC[C@H]1C(=O)N[C@H](C(=O)N[C@@H](Cc1ccc(O)cc1)C(=O)N[C@@H](CCCNC(=N)N)C(=O)N[C@@H](CC(C)C)C(=O)N[C@@H](CCCNC(=N)N)C(=O)N[C@@H](Cc1ccc(O)cc1)C(=O)OC)[C@@H](C)CC` (H-INPIYRLRY-OMe): the inhibition constant Ki in [9] was determined as 2400 nM; in [4] it was 7100 nM; in [5], 1420 nM; in [7], 25.7 nM.
